The record followed here is the RNAGym collection of RNA variant scans (doi:10.1002/anie.201605470).

To fix the notation:
B1: Osa-1-4 twister ribozyme (parent)
chain: CCGCCUAACACUGCCAAUGCCGGUCCCAAGCCCGGAUAAAAGUGGAGGGGGCGG

This series covers variants of B1. Description: self-cleavage, relative activity (ratio to wild type); higher = more cleavage; co-transcriptional. In outline: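 A DNA template for a 54-nucleotide Oryza sativa twister ribozyme was synthesised with 97 % wild-type base and 1 % of each other base at the 48 positions downstream of the cleavage site. It was transcribed in vitro for 2 h at 37 °C, allowing co-transcriptional self-cleavage, then reverse-transcribed with a template-switching oligonucleotide, PCR-amplified and deep-sequenced. Cleavage status was scored from reads with or without upstream sequence. Relative activity is fraction cleaved normalised to wild type.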
With CCGCCUAACACUGUCAAUGCUGGUCCCAAGCCCGGAUAAAAGUGGAGGGGGCGG [C14U C21U], the self-cleavage amounted to 0.39.

CCGCCUAACACUGUCAAUGCAGGUCCCAAGCCCGGAUAAAAGUGGAGGGGGCGG [C14U C21A]: the self-cleavage was 0.12.

In the case of CCGCCUAACACUGUCAAUGCGGGUCCCAAGCCCGGAUAAAAGUGGAGGGGGCGG [C14U C21G], the self-cleavage was found to be 0.06.

As for CCGCCUAACACUGUCAAUGCCGGUCCGAAGCCCGGAUAAAAGUGGAGGGGGCGG [C14U C27G], the self-cleavage turned out to be 0.06.

For CCGCCUAACACUGUCAAUGCCGGUCCAAAGCCCGGAUAAAAGUGGAGGGGGCGG [C14U C27A], the self-cleavage amounted to 0.05.

Consider CCGCCUAACACUGUCAAUGCCGGUCCUAAGCCCGGAUAAAAGUGGAGGGGGCGG [C14U C27U], for which the self-cleavage amounted to 0.06.

With CCGCCUAACACUGUCAAUGCCGGUCCCAAGCCUGGAUAAAAGUGGAGGGGGCGG [C14U C33U], the self-cleavage worked out at 0.08.

Turning to CCGCCUAACACUGUCAAUGCCGGUCCCAAGCCGGGAUAAAAGUGGAGGGGGCGG [C14U C33G], the self-cleavage came to 0.03.

In the case of CCGCCUAACACUGUCAAUGCCGGUCCCAAGCCAGGAUAAAAGUGGAGGGGGCGG [C14U C33A], the self-cleavage worked out at 0.04.

On to CCGCCUAACACUGUCAAUGCCGAUCCCAAGCCCGGAUAAAAGUGGAGGGGGCGG [C14U G23A], for which the self-cleavage is 0.06.

Turning to CCGCCUAACACUGUCAAUGCCGUUCCCAAGCCCGGAUAAAAGUGGAGGGGGCGG [C14U G23U], the self-cleavage came out at 0.03.

As to CCGCCUAACACUGUCAAUGCCGCUCCCAAGCCCGGAUAAAAGUGGAGGGGGCGG [C14U G23C], the self-cleavage stood at 0.04.

CCGCCUAACACUCUCAAUGCCGGUCCCAAGCCCGGAUAAAAGUGGAGGGGGCGG [C14U G13C]: the self-cleavage came out at 0.02.

Take CCGCCUAACACUAUCAAUGCCGGUCCCAAGCCCGGAUAAAAGUGGAGGGGGCGG [C14U G13A]: the self-cleavage was 0.03.

On to CCGCCUAACACUUUCAAUGCCGGUCCCAAGCCCGGAUAAAAGUGGAGGGGGCGG [C14U G13U], for which the self-cleavage came to 0.02.

Consider CCGCCUAACACUGUCAAUGCCGGUCCCAACCCCGGAUAAAAGUGGAGGGGGCGG [C14U G30C], for which the self-cleavage was determined as 0.03.

As to CCGCCUAACACUGUCAAUGCCGGUCCCAAUCCCGGAUAAAAGUGGAGGGGGCGG [C14U G30U], the self-cleavage was 0.03.

Regarding CCGCCUAACACUGUCAAUGCCGGUCCCAAACCCGGAUAAAAGUGGAGGGGGCGG [C14U G30A], the self-cleavage stood at 0.79.

Turning to CCGCCUAACACUGUCAAUGCCGGUCCCAAGCACGGAUAAAAGUGGAGGGGGCGG [C14U C32A], the self-cleavage was found to be 0.04.

For the variant CCGCCUAACACUGUCAAUGCCGGUCCCAAGCGCGGAUAAAAGUGGAGGGGGCGG [C14U C32G], the self-cleavage is 0.04.

For CCGCCUAACACUGUCAAUGCCGGUCCCAAGCUCGGAUAAAAGUGGAGGGGGCGG [C14U C32U], the self-cleavage turned out to be 0.06.

With CCGCCUAACACUGUCAAUGCCGGUACCAAGCCCGGAUAAAAGUGGAGGGGGCGG [C14U C25A], the self-cleavage was determined as 0.06.

As to CCGCCUAACACUGUCAAUGCCGGUGCCAAGCCCGGAUAAAAGUGGAGGGGGCGG [C14U C25G], the self-cleavage was found to be 0.06.

On to CCGCCUAACACUGUCAAUGCCGGUUCCAAGCCCGGAUAAAAGUGGAGGGGGCGG [C14U C25U], for which the self-cleavage came out at 0.1.

Regarding CCGCCUAACACUGUCAAUGCCGGUCCCAAGACCGGAUAAAAGUGGAGGGGGCGG [C14U C31A], the self-cleavage was found to be 0.03.

CCGCCUAACACUGUCAAUGCCGGUCCCAAGGCCGGAUAAAAGUGGAGGGGGCGG [C14U C31G]: the self-cleavage is 0.06.

For CCGCCUAACACUGUCAAUGCCGGUCCCAAGUCCGGAUAAAAGUGGAGGGGGCGG [C14U C31U], the self-cleavage came to 0.06.

With CCGCCUAACACUGUCAAUGACGGUCCCAAGCCCGGAUAAAAGUGGAGGGGGCGG [C14U C20A], the self-cleavage worked out at 0.51.

Turning to CCGCCUAACACUGUCAAUGUCGGUCCCAAGCCCGGAUAAAAGUGGAGGGGGCGG [C14U C20U], the self-cleavage is 0.48.

CCGCCUAACACUGUCAAUGGCGGUCCCAAGCCCGGAUAAAAGUGGAGGGGGCGG [C14U C20G]: the self-cleavage amounted to 0.05.

As to CCGCCUAACACUGUCAAUCCCGGUCCCAAGCCCGGAUAAAAGUGGAGGGGGCGG [C14U G19C], the self-cleavage is 0.03.

As to CCGCCUAACACUGUCAAUACCGGUCCCAAGCCCGGAUAAAAGUGGAGGGGGCGG [C14U G19A], the self-cleavage is 0.09.

As to CCGCCUAACACUGUCAAUUCCGGUCCCAAGCCCGGAUAAAAGUGGAGGGGGCGG [C14U G19U], the self-cleavage came to 0.05.

For CCGCCUAACACUGUCAAUGCCGGUCCCAAGCCCGAAUAAAAGUGGAGGGGGCGG [C14U G35A], the self-cleavage was 0.43.

With CCGCCUAACACUGUCAAUGCCGGUCGCAAGCCCGGAUAAAAGUGGAGGGGGCGG [C14U C26G], the self-cleavage worked out at 0.07.

With CCGCCUAACACUGUCAAUGCCGGUCACAAGCCCGGAUAAAAGUGGAGGGGGCGG [C14U C26A], the self-cleavage was found to be 0.03.

For the variant CCGCCUAACACUGUCAAUGCCGGUCUCAAGCCCGGAUAAAAGUGGAGGGGGCGG [C14U C26U], the self-cleavage is 0.11.

In the case of CCGCCUAACACUGUCAAUGCCGGUCCCAAGCCCGGAUAAAAGUGGAGGGGGUGG [C14U C52U], the self-cleavage stood at 0.52.

On to CCGCCUAACACUGUCAAUGCCGGUCCCAAGCCCGGAUAAAAGUGGAGGGGGAGG [C14U C52A], for which the self-cleavage was 0.21.

On to CCGCCUAACACUGUCAAUGCCGGUCCCAAGCCCGGAUAAAAGUGGAGGGGGGGG [C14U C52G], for which the self-cleavage turned out to be 0.28.

With CCGCCUAACACUGUUAAUGCCGGUCCCAAGCCCGGAUAAAAGUGGAGGGGGCGG [C14U C15U], the self-cleavage is 0.09.

In the case of CCGCCUAACACUGUGAAUGCCGGUCCCAAGCCCGGAUAAAAGUGGAGGGGGCGG [C14U C15G], the self-cleavage turned out to be 0.07.

Regarding CCGCCUAACACUGUAAAUGCCGGUCCCAAGCCCGGAUAAAAGUGGAGGGGGCGG [C14U C15A], the self-cleavage was 0.08.

For CCGCCUAACACUGUCAAUGCCGGUCCCAAGCCCCGAUAAAAGUGGAGGGGGCGG [C14U G34C], the self-cleavage was 0.08.

As to CCGCCUAACACUGUCAAUGCCGGUCCCAAGCCCAGAUAAAAGUGGAGGGGGCGG [C14U G34A], the self-cleavage is 0.15.

Consider CCGCCUAACACUGUCAAUGCCGGUCCCAAGCCCUGAUAAAAGUGGAGGGGGCGG [C14U G34U], for which the self-cleavage turned out to be 0.11.

Turning to CCGCCUAACACUGUCAAUGCCUGUCCCAAGCCCGGAUAAAAGUGGAGGGGGCGG [C14U G22U], the self-cleavage came to 0.11.

As for CCGCCUAACACUGUCAAUGCCCGUCCCAAGCCCGGAUAAAAGUGGAGGGGGCGG [C14U G22C], the self-cleavage turned out to be 0.04.

As for CCGCCUAACACUGUCAAUGCCAGUCCCAAGCCCGGAUAAAAGUGGAGGGGGCGG [C14U G22A], the self-cleavage amounted to 0.21.
